One compound from ChEMBL document CHEMBL4342473, “Lead Optimization of Benzoxazolone Carboxamides as Orally Bioavailable and CNS Penetrant Acid Ceramidase Inhibitors” (J Med Chem, 2020) can be followed below.

Data set [1] in a line: Unbound plasma concentration in C57BL/6J/129SvEV mouse model of Gaucher's disease at 30 mg/kg, ip administered once daily for 14 days measured 1 hr post last dose. The format is ADME, organism-based. To be noted: in vivo. Put shortly: (§1)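 4L;C* mice dosed i.p. once daily for 14 days, killed 1 h after last dose (day 14); plasma and brain drug levels measured; unbound concentrations from plasma and brain unbound fractions (mean of two technical replicates); N = 4–8, mixed sexes.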

Data set [2] is described as follows: Ratio of unbound drug level in brain of twitcher mouse model of Krabbe's disease at 30 mg/kg,ip administered once daily for 20 days measured 1 hr post-last dose to EC50 for inhibition of acid ceramidase in Krabbe's disease patient-derived primary fibroblasts. The format is organism-based. To be noted: in vivo. A digest of the protocol: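 Twitcher mice (3 males + 3 females per group) got 30 or 90 mg kg–1 i.p. once daily for 20 days from postnatal day 10 and were sacrificed 1 h after the day-20 dose. Plasma and brain levels were measured, and unbound brain level came from brain fraction unbound (two technical replicates). The EC50 was from Krabbe patient primary fibroblasts exposed 2 h to a concentration series (two independent experiments, duplicates).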

Data set [3] is described as follows: Unbound drug level in brain of C57BL/6J/129SvEV mouse model of Gaucher's disease at 30 mg/kg, ip administered once daily for 14 days measured 1 hr post-last dose. The format is ADME, organism-based. The note with it: in vivo. Put shortly:
as §1

For data set [4], the target named is T1, Acid ceramidase (Homo sapiens) (UniProt Q13510).
T1 sequence (whole entry): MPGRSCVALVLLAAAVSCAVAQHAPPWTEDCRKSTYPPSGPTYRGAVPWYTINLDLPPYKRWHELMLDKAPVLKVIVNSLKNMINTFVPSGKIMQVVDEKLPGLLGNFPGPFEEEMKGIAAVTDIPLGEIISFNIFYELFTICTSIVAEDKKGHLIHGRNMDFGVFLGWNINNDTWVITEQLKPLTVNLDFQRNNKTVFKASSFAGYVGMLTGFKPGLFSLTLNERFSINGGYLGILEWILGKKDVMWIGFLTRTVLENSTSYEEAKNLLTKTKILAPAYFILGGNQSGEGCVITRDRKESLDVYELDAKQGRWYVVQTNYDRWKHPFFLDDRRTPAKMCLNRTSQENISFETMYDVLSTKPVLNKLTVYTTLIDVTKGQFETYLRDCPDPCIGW
Briefly: Inhibition of acid ceramidase in human SH-SY5Y cells assessed as change in intracellular accumulation of HexCer (d18:1/16:0) at 10 uM measured up to 6 hrs by LC/MS analysis. The format is cell-based. A digest of the protocol:
(§2)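 Human neuroblastoma SH-SY5Y cells incubated with compound at 10 μM for 30 min, 1 h, 3 h and 6 h; AC activity by LC/MS-based activity assay; Cer (d18:0/16:0), Cer (d18:1/16:0), sphingosine, SM (d18:1/16:0) and HexCer (d18:1/16:0) quantified by LC/MS.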

The target of data set [5] is T1, Acid ceramidase (Homo sapiens). Briefly: Inhibition of acid ceramidase in human SH-SY5Y cells assessed as decrease in sphingosine level at 10 uM measured up to 6 hrs by LC/MS analysis. The format is cell-based. Put shortly:
as §2

Data set [6] shares this target. Put plainly: Inhibition of acid ceramidase in human SH-SY5Y cells using N-lauroyl ceramide as substrate measured after 3 hrs by LC/MS analysis. The format is cell-based. A digest of the protocol: (§3)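 SH-SY5Y neuroblastoma cells exposed 3 h to 1, 2.5, 5 and 10 μM; AC activity by LC/MS-based assay; ceramide species, sphingosine, SM and HexCer (d18:1/16:0) quantified by LC/MS; means ± S.E.M. of at least six determinations, experiment repeated twice.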

The target is the same in data set [7]. Briefly: Inhibition of acid ceramidase in human SH-SY5Y cells assessed as increase in intracellular accumulation of Cer (d18:1/16:0) at 10 uM measured up to 6 hrs by LC/MS analysis. The format is cell-based. A digest of the protocol:
as §2

Data set [8] has the same target. Briefly: Inhibition of acid ceramidase in human SH-SY5Y cells at 10 uM using N-lauroyl ceramide as substrate by LC/MS analysis. The format is cell-based. The note with it: TDE = time-dependent effect. Put shortly:
as §2

For data set [9], the target named is T2, Monoglyceride lipase (Homo sapiens) (UniProt Q99685).
T2 sequence (whole entry): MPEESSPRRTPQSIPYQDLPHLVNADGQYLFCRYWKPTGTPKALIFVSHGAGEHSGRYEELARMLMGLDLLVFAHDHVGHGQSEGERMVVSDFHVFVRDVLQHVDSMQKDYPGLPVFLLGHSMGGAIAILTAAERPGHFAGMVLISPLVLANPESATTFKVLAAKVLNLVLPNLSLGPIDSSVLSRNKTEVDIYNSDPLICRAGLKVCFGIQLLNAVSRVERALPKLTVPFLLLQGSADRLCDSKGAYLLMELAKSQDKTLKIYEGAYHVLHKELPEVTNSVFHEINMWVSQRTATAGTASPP
Briefly: Inhibition of recombinant human MAGL at 1 to 10 uM using 4-nitrophenylacetate as substrate preincubated for 5 mins followed by substrate addition and measured after 10 mins by colorimetric method.

Data set [10] is described as follows: Ratio of unbound drug level in brain of C57BL/6J/129SvEV mouse model of Gaucher's disease at 30 mg/kg, ip administered once daily for 14 days measured 1 hr post-last dose to EC50 for inhibition of acid ceramidase in Krabbe's disease patient-derived primary fibroblasts. The format is organism-based. To be noted: in vivo. Put shortly:
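Gaucher-model 4L;C* mice (N = 4–8, mixed sexes) got 30 or 90 mg kg–1 i.p. once daily for 14 days from postnatal day 5 and were sacrificed 1 h after the day-14 dose. Compound levels were measured in plasma and brain, and unbound brain level came from brain fraction unbound (two technical replicates). The reference EC50 was from Krabbe patient primary fibroblasts incubated 2 h across concentrations (two independent experiments, duplicates).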

A short description of data set [11]: Unbound plasma concentration in C57BL/6J/129SvEV mouse model of Gaucher's disease at 90 mg/kg, ip administered once daily for 14 days measured 1 hr post last dose. The format is ADME, organism-based. To be noted: in vivo. Put shortly: as §1
Data set [12] in a line: Unbound drug level in brain of twitcher mouse model of Krabbe's disease at 30 mg/kg,ip administered once daily for 20 days measured 1 hr post-last dose. The format is ADME, organism-based. To be noted: in vivo. Put shortly:
(§4)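 Twitcher mice dosed i.p. once daily for 20 days, sacrificed 1 h after last dose (day 20); drug measured in plasma and brain; unbound levels from unbound fractions (mean of two technical replicates); N = 3 males + 3 females per group.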

For data set [13], the target named is T1, Acid ceramidase (Homo sapiens). Put plainly: Inhibition of acid ceramidase in human SH-SY5Y cells assessed as decrease in sphingosine level measured after 3 hrs by LC/MS analysis. The format is cell-based. A digest of the protocol: as §3
In data set [14] the test system is Mus musculus. Briefly: Neuroprotective activity in ip dosed C57BL/6J/129SvEV mouse model of Gaucher's disease assessed as reduction in GluSph (d18:1) level in brain administered once daily for 14 days measured 1 hr post-last dose by MS analysis. The format is functional, organism-based. Put shortly: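 4L;C* mice (neuropathic Gaucher model) given 30 or 90 mg kg–1 i.p. once daily for 14 days from postnatal day 5; killed 1 h after last dose; brain GluSph (d18:1) measured; N = 4–8 per group, mixed sexes.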

The nature of data set [15]: Unbound drug level in brain of twitcher mouse model of Krabbe's disease at 90 mg/kg,ip administered once daily for 20 days measured 1 hr post-last dose. The format is ADME, organism-based. To be noted: in vivo. A digest of the protocol:
as §4

The nature of data set [16]: Unbound plasma concentration in twitcher mouse model of Krabbe's disease at 30 mg/kg, ip administered once daily for 20 days measured 1 hr post-last dose. The format is ADME, organism-based. The note with it: in vivo. Put shortly: as §4
Data set [17] has as its target T1, Acid ceramidase (Homo sapiens). Briefly: Inhibition of acid ceramidase in human SH-SY5Y cells assessed as increase in intracellular accumulation of Cer (d18:0/16:0) measured after 3 hrs by LC/MS analysis. The format is cell-based. Put shortly:
as §3

Calls of active or inactive are those of the source. The calls are words filed in the database; no cut-off is given here.

For the compound `CC(C)CNC(=O)n1c(=O)oc2cc(C3CCN(C)CC3)ccc21`, the “Cp(f)” value in [1] turned out to be 420 nM; in [11], 2320 nM; in data set [16] it was 110 nM. Moreover, the Ratio in [2] amounted to 2; in [10], 1.9. Besides, the “Drug uptake(free)” value in [3] came to 0.77 µM; in [12], 0.8 µM; in data set [15], 2.15 µM. Further, the inhibition result in data set [4] and in [9] was “inactive” throughout. Also, the inhibition entry in data set [5] and in data set [7] was “Active” each time. In addition, the inhibition result in [6] was “Dose-dependent effect”; in [8] it was “Tde”; in data set [13] it was “Dose-dependent effect”; in data set [17] it was “Dose-dependent effect”. In [14], the Activity result is “Dose-dependent effect”.
